Assay: Toxicity liver stage against HepG2, at 10uM
Type: cell-based
Parameters: test concentration 10 uM, cell line HepG2-A16-CD81EGFP
Details: human, HepG2-A16-CD81EGFP cells; read-out: INHIBITION
Method in brief: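 Uninfected HepG2-A16-CD81EGFP cells, 3 × 10^3 per well, 1536-well, plated on prespotted compound at 10 μM final, parasite-free screening media added to match infected plates; puromycin 10 μM positive, DMSO 0.5% negative; run in parallel with 48 h PbLuc assay at 37 °C, 5% CO2; viability by CellTiter-Glo luminescence, normalized to controls.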

Row | Structure (SMILES) | cytotoxicity at 10 µM [%]
1 | O=C(NCc1ccc(Cl)cc1)[C@@H]1Cc2[nH]cnc2CN1CC1CC1 | 3.67
2 | Cn1nc(-c2cccs2)cc1[C@H]1CN2CC[C@H]1C[C@@H]2CNS(C)(=O)=O | -1.39
3 | Cc1cccc(CN2C[C@@H]3CN(C(=O)c4cnccn4)C[C@@H]3C2=O)c1 | 2.43
4 | CC(C)NC(=O)C1CN(C(=O)CCc2ccccc2)CC12CCOCC2 (stereo not drawn) | -3
5 | CCOc1ccc(NC(=O)Cn2cc(I)cn2)cc1 | 9.84
6 | Cc1ccsc1C(=O)N1CC(C(=O)NCC2CC2)C2(CCOCC2)C1 (stereo not drawn) | 0.955
7 | CCN(CC)C(=O)c1ccn(COc2c(Cl)cccc2Cl)n1 | 11.6
8 | Cc1nn(C)c(C)c1CN1CCN(CC2(O)CCCN(C)C2)CC1 (stereo not drawn) | 9.07
9 | COCCCNC(=O)CCn1ncc2c(Cl)cccc21 | 7.72
10 | CCn1nc(C)cc1NC(=O)CCn1nc(C)c2ccccc21 | 4.98
11 | CCN(CC)C(=O)c1cc(C2(C)CCN(C(C)=O)CC2)nc(C)n1 | 5.27
12 | CN1CCc2nc3cc(C(=O)NCc4cccs4)ccc3c(=O)n2CC1 | 0.207
13 | Cc1cc2nccc(C3CCN(C(=O)c4ccccc4F)CC3)n2n1 | 1.16
14 | Cc1ncsc1CN1CCOC(C)(C(=O)N(C)C)C1 (stereo not drawn) | 12.1
15 | CCS(=O)(=O)N1CCC(n2nc(-c3cc(C)oc3C)ccc2=O)CC1 | 8.82
16 | COc1cccc(-c2nccc(C3CCCN3C)n2)c1 (stereo not drawn) | 9.27
17 | CC(C)C1=NOC2(CCN(C(=O)C3CCCC3)CC2)C1 | 6.69
18 | OC1(CNc2ccccc2)CCNCC1 | -1.9
19 | NC(=O)CC1CCN(S(=O)(=O)c2cnn(-c3ccccc3)c2)CC1 | 12
20 | COc1ccc(CN(C)C(=O)CN2CC(n3cccn3)C2)cc1F | -0.717
21 | Cc1cccnc1NC(=O)c1ccc(F)c(S(=O)(=O)NC2CC2)c1 | 1.77

Row | Structure (SMILES) | cytotoxicity at 10 µM [%]
22 | Cc1cc(C2CCCN(C(=O)COc3ccccc3F)C2)n[nH]1 (stereo not drawn) | 7.45
23 | CCn1cnnc1CNC(=O)N(C)Cc1ccc(Cl)cc1Cl | -17.7
24 | COC(=O)N1CCCC(NC(=O)NCc2nc(C)cs2)C1 (stereo not drawn) | 7.25
25 | Cc1cccnc1CNc1ccc(C(=O)N2CCc3ccccc32)cn1 | -0.608
26 | Cc1nnc(SCc2cccc(F)c2)n1CC(N)=O | -6.58
27 | COc1ccc(CCNC(=O)C(C)Nc2cccc(C)c2C)cc1 (stereo not drawn) | -5.91
28 | Cc1cc(F)cc2c(N3CCC(S(N)(=O)=O)CC3)c(C#N)cnc12 | 0.79
29 | COCc1nccc(C2CCCN(Cc3cccc(F)c3)C2)n1 (stereo not drawn) | 0.769
30 | CN1CCN(CC2CCN(C(=O)CCC3CCCCC3)CC2)CC1 | -3.68
31 | COCCNC(=O)c1ccoc1CN1c2ccccc2CC1C (stereo not drawn) | 5.41
32 | Cc1cn(-c2ccccc2)nc1NS(=O)(=O)c1ccc(C(=O)O)cc1 | -5.51
33 | COc1c(C2CCCN2C(=O)c2cccn2C)c(C)nn1C (stereo not drawn) | -1.88
34 | CCN1CCN(c2ccc(NC(C)c3nc(C(C)C)no3)c(C)c2)CC1 (stereo not drawn) | -10
35 | Cc1nn(C)c(Cl)c1CNCCOc1ccc2c(c1)OCO2 | 1.52
36 | Cc1oc(CN(C)C(=O)c2ccc(Br)cc2)cc1C(=O)O | 5.5
37 | CC(SCc1ccc(Br)c2cccnc12)C(N)=O (stereo not drawn) | 1.67
38 | O=C(NCC1(c2ccc(F)cc2)CCC1)N1CCC2(C1)OCCO2 | 2.58
39 | Cc1cc(CNC2(c3ccccc3)CCCCC2)no1 | 2.94
40 | CCOc1ccc(NC(C)c2nnnn2-c2ccccc2)cc1CO (stereo not drawn) | -5
41 | Cc1cc(=O)n2nc(Oc3cc(Cl)cc(Cl)c3)sc2n1 | 16.8
42 | CC(CNC(=O)c1cnc[nH]1)Oc1ccc(Cl)cc1 (stereo not drawn) | -7.09

Row | Structure (SMILES) | cytotoxicity at 10 µM [%]
43 | CC(C)(C)NC(=O)CNC(=O)CCc1ccccc1Br | 3.09
44 | CN(C)CC(=O)N1CCC2(CCN(Cc3ccccn3)C2=O)C1 (stereo not drawn) | 1.23
45 | O=C1NCCCc2[nH]c(Cc3ccc(F)cc3)nc21 | -20.9
46 | CCC1(CO)CCCN(C(=O)c2cc(COc3cccc(F)c3)[nH]n2)C1 (stereo not drawn) | 5.31
47 | Cc1nc[nH]c1CN1CCCC12CCN(c1ccccn1)CC2 | 4.55
48 | CC1(C)Cc2c(cnn2-c2ccccc2)C(NC2CCSCC2)C1 (stereo not drawn) | -186
49 | CN(C)CCn1ccnc1C1CCN(C(=O)CCc2cccnc2)CC1 | -2.21
50 | CCCc1nnc(N2CCC(N3CCN(CCO)CC3)CC2)o1 | -4.95
51 | COCCN1CC2(CCC1=O)CCN(Cc1cc(F)ccc1Cl)CC2 | 5.29
52 | CC(C)(O)c1cn(C2CCN(C(=O)CCC3CCCC3)CC2)nn1 | 1.2
53 | CC(C)CN1CC(c2nc(CCc3ccccc3)n[nH]2)CC1=O (stereo not drawn) | 6.08
54 | O=S1(=O)CCC(n2nc(COc3ccccc3)nc2-c2cnccn2)C1 (stereo not drawn) | -4.64
55 | O=C(CCCn1cncn1)N1CCC2(CCCNC2=O)C1 (stereo not drawn) | -3.89
56 | O=C1NCCCC12CCN(Cc1ccc(-c3ccccc3)s1)C2 (stereo not drawn) | 16.9
57 | CCn1c(C2CCNCC2)nn(CCn2ccc(C)n2)c1=O | 2.6
58 | COC(=O)N1CCCCC1C(=O)N1CCC(c2ccncc2)CC1 (stereo not drawn) | 11.7
59 | Cn1c(CN2CCCC2)nnc1C1CCCN(C(=O)CN2CCCC2)C1 (stereo not drawn) | -1.9
60 | COc1ncccc1C(=O)N(C)Cc1nc(-c2ccccn2)no1 | 3.38
61 | CCS(=O)(=O)c1ncc(CN(C)Cc2ccccn2)n1CCOC | -13.3
62 | C[C@@H]1CN(C2(C(=O)N3CCOCC3)Cc3ccccc3C2)C[C@H](C)O1 | 1.12
63 | COc1cc2nc3n(c(=O)c2cc1OC)CCN(C(C)=O)CC3 | -2.65

Row | Structure (SMILES) | cytotoxicity at 10 µM [%]
64 | Cc1nn(C)c(Cl)c1C1CCCN1Cc1noc(C2CC2)n1 (stereo not drawn) | -1.64
65 | OCCn1nccc1C1CCN(CCOc2ccccc2Cl)CC1 | -5.04
66 | O=c1[nH]c(CN2CCCC(Cn3cncn3)C2)nc2ccccc12 (stereo not drawn) | -12.4
67 | CCn1ccnc1CN1CCN(C(C)C(=O)N2CCCC2)CC1 (stereo not drawn) | -3.97
68 | COc1ccc(OC)c(CNC(=O)N2CCC(n3cncn3)CC2)c1 | 2.46
69 | CCNC(c1cccnc1)c1ccc(F)c(C)c1 (stereo not drawn) | -1.77
70 | COc1ccc(CCC(=O)NC2CCC(O)CC2)cc1OC (stereo not drawn) | -5.26
71 | Cc1nccn1-c1cc(CNC(=O)CCC2CCCO2)ccn1 (stereo not drawn) | -3.09
72 | Cc1nn(C)c(Cl)c1C1CCCN1C(=O)c1cc[nH]n1 (stereo not drawn) | -5.55
73 | CCOc1cccc2c1OCC(C(=O)NS(=O)(=O)c1ccc(C)s1)=C2 | -9.02
74 | CCS(=O)(=O)CCN1CCC(N(C)Cc2noc(C(C)C)n2)C1 (stereo not drawn) | -5.55
75 | CCC(O)CN1CCN(C(=O)c2sccc2OC)CC1 (stereo not drawn) | -7.25
76 | Cc1n[nH]c(C2CN(C(=O)c3ccnc(C4CC4)n3)CCO2)n1 (stereo not drawn) | 1.85
77 | Cc1nc(C)n(CC2CCCN(CCC(=O)N3CCCCC3)C2)n1 (stereo not drawn) | 3.9
78 | Cn1cnnc1C1CCCN(C(=O)c2ccc3c(c2)OCCCO3)C1 (stereo not drawn) | 3.66
79 | O=C1COC2(CCN(Cc3cccs3)CC2)CN1c1ccsc1 | -125
80 | CCS(=O)(=O)N[C@@H]1CN(Cc2cc(C)on2)C[C@@H]2CCCO[C@@H]21 | -6.01
81 | CN1CCc2ncc(CNC(=O)c3cccn3C)n2CC1 | 1.27
82 | CCn1nnc2c1C(COC)CN(Cc1ccsc1)C2 (stereo not drawn) | 2.3
83 | O=C(NCC1CCC(c2ccnc3ncnn23)CC1)C1CC1 (stereo not drawn) | 9.17

— ChEMBL document CHEMBL4513216, “Probing the Open Global Health Chemical Diversity Library for Multistage-Active Starting Points for Next-Generation Antimalarials” (ACS Infect Dis, 2020)
